Measurements reported in the RNAGym collection of RNA variant scans (doi:10.1126/science.aae0568).
This sample holds only a part of the variants without activity.

B1: tRNA (parent)
chain: GUUCCGUUGGCGUAAUGGUAACGCGUCUCCCUCCUAAGGAGAAGACUGCGGGUUCGAGUCCCGUACGGAACG

Variants of: B1
Assay: yeast fitness relative to wild type (ratio to wild type); higher = fitter; tRNA-Arg(CCU), competitive growth, 37 C, YPD
In short: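 A pool of Saccharomyces cerevisiae strains, each with a tRNA-Arg(CCU) gene variant at the native genomic locus, was competed in YPD at 37°C for 24 hours across six parallel replicates. The variants had been chemically synthesised at a 3% per-site mutation rate over 69 sites, and gene amplicons before and after competition were read by 100-nucleotide paired-end sequencing. Darwinian fitness relative to wild type rested on changes in genotype frequencies. Genotypes required ≥ 100 starting reads, and estimates < 0.5 were set to 0.5.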

| Variant | yeast fitness |
| --- | --- |
| GAUCGGUUGGCGUAAUGGUAACGCGUCUCCUUCCUAAGGAGAAGACUGCGGGUUCGAGUCCCGUAUGGAACG [U2A C5G C31U C66U] | ≤ 0.5 |
| GAUUCGUUGGCGUAAUGGUAACGCGUCACUCUCCUAAGGAGAAGACUGCGGGUUCGAGUGCCGUAGGGAACG [U2A C4U U28A C30U C60G C66G] | ≤ 0.5 |
| GAUCUGUUGGCGUAAUGGUAACGUGUCUCCCUCUUAAGGCGAAGACUGCGGGUUCGAGUCCCGUACGGAACG [U2A C5U C24U C34U A40C] | ≤ 0.5 |
| GAUCCGUUGGCGUAAUGGUAACGCGUCUCCCUCCUAAGGAGAAGUCUGCGGGUUCGAGUCCGGUACGGAACG [U2A A45U C62G] | ≤ 0.5 |
| GAUCUGUUGGCGUAAUGGUAACACGUCUCCCUCCUAGGGAGAAGACUGCGGGUUCGAGUCCCGUACGGAACG [U2A C5U G23A A37G] | 0.689 |
| GAUGGGUUGGCGUAAUGGUAACGCAUCUCGCUCAUAAGGAGAAGACUGGGGGUUCGAGUCCCGUACGGAACG [U2A C4G C5G G25A C30G C34A C49G] | ≤ 0.5 |
| GAUCCGUUGGCGUAAUGGUAACGCGUCUCCCUCCUAAGGAGUAGACUGCGGGUUCGAGUCCCGUACGGAACG [U2A A42U] | 0.864 |
| GAUCCGUUGGCGUAAUGGUAACGCGUCUCCCUCCUAAGGAGGAGACUGCGGGUUCGAGUCCCGUACGGAACG [U2A A42G] | 0.74 |
| GAUACGUUGGCGUAAUGCUAACGCGUCUCCCUCCUAAGGAGAAGACAGCGGGUUUGAGUCCCGUACGGAACG [U2A C4A G18C U47A C55U] | 0.793 |
| GAUUCGUUGGCGUAAUGGUAACGCGUCACUCUCCUAAGGAGAAGACUGCGGGUUCGGGUCCCGUACGGAACG [U2A C4U U28A C30U A57G] | 0.688 |
| GAUACGUUGGCGUAAUGGUAACGCGUCUCCCUCAUAAGGAGACGAUUGCGGGUUCGAGUCCCGUACGGAACG [U2A C4A C34A A43C C46U] | ≤ 0.5 |
| GAUCAGUUGGCGUAAUGGUAACGCGUCUCCCUCCUAAGGAGAAGACUGCGGGUUCGAGUCCCGUACGGAACG [U2A C5A] | 0.611 |
| GAUCGGUUGGCGUAAUGGUAACGCGUCUCCCUCCUAAGGAGAAGACUGCGGGUUCGAGUCCCGUAUGGAACG [U2A C5G C66U] | 0.657 |
| GAUCGGUUGGGGUUUCGGUAACGCGUCUUCCUCCUAAGGAGAAGACUGCGGGUUCGAGUCCCGUACGGAACG [U2A C5G C11G A14U A15U U16C C29U] | ≤ 0.5 |
| GAUCUGUUGGCGUAAUGGUAACGUGUCUCCCUCCUAAGGAGAAGACUGCGGGUCCGAAUCCCGUACGGAACG [U2A C5U C24U U54C G58A] | 0.569 |
| GAUGCGUUGGCGUAAUGGUAACGCGUCUCCCUCUUAAGGAGAAGACUGCGGGUUCGAGUCCCGUACGGAACG [U2A C4G C34U] | ≤ 0.5 |
| GAUCCGUUGGCGUAAUGGUAACGCGUCUCCCUCCUAAGGAGGAGACUGCGGGUUCGAGUCUCAUACGGAACG [U2A A42G C61U G63A] | ≤ 0.5 |
| GAUCCGUUGGCGUAAUGGUAACGCGUCUCCCUCCUAAGGAGAAGACUGCGGGUUCGUGUCUCGUAGGGAACG [U2A A57U C61U C66G] | ≤ 0.5 |
| GAUGCGUUGGCGUAAUGGUAACGCGUCUCCCUCCUAAGGAGAAGACUGCGGGUUCAAAUCCCGUCCGGAACG [U2A C4G G56A G58A A65C] | ≤ 0.5 |

| Variant | yeast fitness |
| --- | --- |
| GAUUCGUUGGCGUAAUGGUAACGCCUCUCCCUCCUAAGGAGAAGACUGUGGGUUCGAGUCUCGUACGGAACG [U2A C4U G25C C49U C61U] | 0.581 |
| GAUUCGUGGGCGUAAUGGUAACGCGUCUCCCUCCUAAGGAGAAGACUGCGGGUUGGAGUCCCGUACGAAACG [U2A C4U U8G C55G G68A] | ≤ 0.5 |
| GAUCGGUUGGCGUAAUGGUAACGUGUCUCGCUCCUAAGGAGAAGACUGCGGGUUCGAGUCCCGUACGGAACG [U2A C5G C24U C30G] | ≤ 0.5 |
| GAUCGGUUGGCGUAAUGGUAACGCGUCUCCCUCCUAAGGAGUAGACUGCGGGUUCGAGUCCCGUACGGAACG [U2A C5G A42U] | ≤ 0.5 |
| GAUCGGUUGGCGUAAUGGUAACGCGUCUCCCUCCUAAGGAGGAGACUGCGGGUUCGAGUCCCGUACGGAACG [U2A C5G A42G] | 0.541 |
| GAUACGUUGGCGUAAUGGUAACGCGUCUCCCUCCUAAGGAGAAGAGUGCGGAUUCGAGUCCCGUACGGAUCG [U2A C4A C46G G52A A70U] | ≤ 0.5 |
| GAUCUGUUGGCGUAGUGGUAACGCGUCUCCCUCUUAAGGACAAGACUGCGGGUUAGAGUCCCGUACGGAACG [U2A C5U A15G C34U G41C C55A] | ≤ 0.5 |
| GAUUCGUUGCCGUAAUGGUAACGCGUCUUCCACCUAAGGAGAUGACUGCGGGUUCGAGUCCCGUACGGAACG [U2A C4U G10C C29U U32A A43U] | ≤ 0.5 |
| GAUCAGUUGGCGUAAUGGUAACGCGUCUCCCUUCUAAGGAGAAGACUGCGGGUUCGGGUCCCGUAGGGAACG [U2A C5A C33U A57G C66G] | ≤ 0.5 |
| GAUGCGUUGGCGUAAUGGUAACGCGUCUCCCUCCUAAGGAGAAGACUGCGGGUUCGAGUCCCGUACGGAACG [U2A C4G] | 0.838 |
| GAUGCGUUGGCGUAAUGGUAACGCGUCUCCCUCCUAAGGAGGAGUCUGCGGGUUCGAGUCCCGUAUGGAACG [U2A C4G A42G A45U C66U] | ≤ 0.5 |
| GAUCGGUUGGCGUAAUGGUAACGUGUCUCGCUCCUAAGGAGAAGACUGCGGGUUCGAGUCCCGUACGGACCG [U2A C5G C24U C30G A70C] | 0.54 |
| GAUACAUUGGCGUAAUGGUAACGCGUCUGCCUCCUAAGGAGAAGACUGCGGGUUCGGGUCCCGUACGGAACG [U2A C4A G6A C29G A57G] | ≤ 0.5 |
| GAUCGGUAGGCGUAAUGGUAACGCGUCUCCCUCCUAAGGAGAAGACUGCGGGUUCGAGUCACGUACGGAACG [U2A C5G U8A C61A] | ≤ 0.5 |
| GAUCGGUUGGCGUAAUGGUAACGUGUCUCGCUCCUAAGGAGAAGACUGUGGGUUCGAGUCCCGUACGGAACG [U2A C5G C24U C30G C49U] | ≤ 0.5 |
| GAUCAGUUGGCGUAAUGGUAACGCGUCUCCCUCCUAAGGAGAAGACUGCGGGGUCGAGUCCCGUACGGAACG [U2A C5A U53G] | 0.514 |
| GAUCAGUUGGCGUAAUGGUAACGCGUCUCCCUCCUAAGGAGAAGAUUGCCGGUUCGAGUCCCGUACGGAACG [U2A C5A C46U G50C] | ≤ 0.5 |
| GAUCCGUUGGCGUAAUGGUAACGCGUCUCCCUCCUAAGGAGGGGACUGCAGGUUCGAGUCCCGUACGGAACG [U2A A42G A43G G50A] | 0.541 |
